PGC1a Ac signal = raises PGC1a acetylation signal in U2OS cells | U2OS PGC1a acetylation AlphaScreen, overnight | activation, % at 15.6 µM | 350,000 tested, 0.21% active | AID 651723;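 active = every replicate reaching activation of at least 50%, whatever the mean replicate activation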;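 also: hits raise the AlphaScreen acetylation signal above neutral controls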
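Test system: U2OS cells expressing flag-PGC1a plus GCN5; Amount: 7000 U2OS cells per well; Compound: single test concentration per compound; Incubation: compound overnight at 37 °C, each detection step 1 h RT; Signal: AlphaScreen lysate read.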
Large screens that a line does not name were inactive. The entries come from a sample that favours hits as a whole.

O=C(CCCCCN1C(=O)c2cccc3cccc(c23)C1=O)NCc1cccnc1	PGC1a Ac signal 494
COC(=O)c1cccc(NC(=O)CSc2nc3cccnc3n2C)c1	none
C[C@H]1CN([C@@H](C)CO)C(=O)c2cccc(NC(=O)C3CCCCC3)c2O[C@H]1CN(C)Cc1ccc(C(=O)Nc2ccccc2N)cc1	PGC1a Ac signal 173
C=CCN1C(=O)N(/C=C/C)c2cccc3cccc1c23	PGC1a Ac signal 59.6
CCCN(C)C[C@@H]1Oc2cc(C#C[C@H](C)O)ccc2S(=O)(=O)N([C@H](C)CO)C[C@@H]1C	none
COc1ccc(C2NC3=C(CCC3)C3(C#N)C(OC)(OC)N=C(N)C23C#N)cc1 (stereo not given)	none
COc1ccc2cc3c(N)nn(C(=O)c4ccccc4Cl)c3nc2c1	none
CCN1C(C#N)=C(C#N)N=C(C)CC1(C)C	none
O=C(CCN1C(=O)/C(=C/c2ccccc2)SC1=S)NCCCN1CCOCC1	none
CNC[C@H]1Oc2ncc(C#CC3CCCCC3)cc2C(=O)N([C@H](C)CO)C[C@H]1C	none
O=C(CSc1nc(NS(=O)(=O)c2ccccc2)cc(=O)[nH]1)Nc1ccc(F)cc1	PGC1a Ac signal 69.5
O=C(OCc1nc(-c2ccccc2)oc1COC(=O)c1ccco1)c1ccco1	none
C(=C\c1ccccc1)/CN1CCN(C(c2ccnc3ccccc23)c2nnnn2C2CCCCC2)CC1 (stereo not given)	PGC1a Ac signal 65
Cc1ccc(S(=O)(=O)N[C@H]2C=C[C@H](CC(=O)NCCN3CCCCC3)O[C@H]2CO)cc1	none
Cc1cccc2cc(CN(Cc3nnnn3Cc3ccco3)C3CCCC3)c3nnnn3c12	PGC1a Ac signal 55.5
Cc1ccc(S(=O)(=O)N(C)C[C@H]2Oc3cc(C#Cc4ccncc4)ccc3S(=O)(=O)N([C@H](C)CO)C[C@H]2C)cc1	none
C[C@H](CO)N1C[C@H](C)[C@H](CN(C)C(=O)NC2CCCCC2)Oc2cc(C#Cc3ccc(F)cc3)ccc2S1(=O)=O	none
CC(C)C(=O)Nc1ccc(NC(=O)c2ccc([N+](=O)[O-])cc2Cl)cc1	none
O=C1C(c2ccccc2)C(c2ccccc2)NC(c2ccccc2)C1c1ccccc1 (stereo not given)	PGC1a Ac signal 55
CC(C)c1ccc(NC(=O)CCNS(=O)(=O)c2cccc3nonc23)cc1	PGC1a Ac signal 53.0
C=CCn1c(SCC(=O)NC(=O)NCc2ccco2)nc2sc(CC)cc2c1=O	PGC1a Ac signal 57
O=C(C(Br)=Cc1ccccc1)c1ccccc1	PGC1a Ac signal 159.7
CO[C@H]1CN(C)C(=O)c2cc(NS(C)(=O)=O)ccc2OC[C@H](C)N(C(=O)NC(C)C)C[C@@H]1C	none
COc1ccc(S(=O)(=O)N(C)C[C@@H]2Oc3ccc(NS(=O)(=O)c4cn(C)cn4)cc3C(=O)N([C@H](C)CO)C[C@@H]2C)cc1	none
CCCCN(CCCC)CCNC(=O)c1ccc2nc(-c3ccccc3NC(C)=O)c(=O)[nH]c2c1	none
CC1CCCCC1NC(=O)C1CCN(C(=O)NC2CCCCC2)CC1 (stereo not given)	none
COc1ccc(Cl)cc1NC(=O)CN1CCC(n2nnc3cc(C)ccc32)CC1	none
COc1ccc(C2c3c(oc4ccccc4c3=O)C(=O)N2CCN2CCOCC2)cc1OC (stereo not given)	none
CCc1nnc(N/N=C/c2c(Cl)cccc2Cl)n1N	none
COC(=O)Nc1ccc(Oc2ccccc2)cc1	none
O=C1CSC(=Nc2ccc(Cl)cc2)N1Cc1ccco1	none
O=S(=O)(c1cnccc1N1CCN(/N=C/c2ccccc2)CC1)N1CCCCC1	none
COc1ccc(CCNC(=O)c2ccc(Cl)cc2)cc1	PGC1a Ac signal 81.1
Cc1ccc(S(=O)(=O)N[C@@H]2C=C[C@H](CC(=O)NCCN3CCCCC3)O[C@@H]2CO)cc1	none
COc1ccc(S(=O)(=O)N(C)C[C@@H]2Oc3cc(C#CC4CC4)ccc3S(=O)(=O)N([C@H](C)CO)C[C@@H]2C)cc1	PGC1a Ac signal 56
COc1cccc2cc(C(C)N(CCCN3CCOCC3)C(=S)Nc3cc(C)ccc3C)oc12 (stereo not given)	none
Cc1ccc(Nc2nc(-c3c(C)nc4ccccn34)cs2)cc1	PGC1a Ac signal 121.3
COCCOc1ccc(C(F)(F)F)cc1NC(=O)CN1C(=O)NC2(CCCc3ccccc32)C1=O (stereo not given)	none
COc1ccc(S(=O)(=O)N(C)C[C@H]2Oc3c(NS(=O)(=O)c4ccc(C)cc4)cccc3C(=O)N([C@H](C)CO)C[C@H]2C)cc1	none
CC1=CCC2C(=O)N(c3cccc(C(=O)NCc4ccccc4)c3)C(=O)C2C1 (stereo not given)	none
O=C1C2C3CCC(C3)C2C(=O)N1CNc1ccc(F)cc1 (stereo not given)	none
Cc1cccc(C)c1NC(=O)CS(=O)CC(=O)Nc1ccc(F)cc1F (stereo not given)	PGC1a Ac signal 57.0
CN(C)C(=O)C[C@H]1CC[C@H](NC(=O)C2CCC2)[C@@H](CO)O1	none
CCOC(=O)C1(Cc2cccc(F)c2)CCN(Cc2c(C)nn(CC)c2C)CC1	none
OCc1ccc2c(c1)c(-c1ccc3c(c1)OCCO3)c(-c1ccccc1)n2-c1ccccc1	PGC1a Ac signal 177.8
CCn1c(=N)n(CC(=O)c2ccc(OC)c(OC)c2)c2ccccc21	none
COc1ccc(CCN2C(=O)c3[nH]nc(-c4ccccc4O)c3C2c2ccccc2)cc1OC (stereo not given)	PGC1a Ac signal 52.9
CCCOc1ccccc1-n1sc2c(c1=S)-c1cc(OC)cc3c1N(C(=O)C3=O)C2(C)C	none
COCC(=O)OCC(=O)Nc1cc(C(C)(C)C)nn1-c1ccccc1	none
C=CCn1c(C)nnc1SCC(=O)NC1CC1	none
CCOC(=O)c1oc2nc3c(cc2c1N)COC(C)(C)C3	PGC1a Ac signal 63
Nc1nnc(SCC(=O)NC2CCCCC2)n1-c1ccccc1	PGC1a Ac signal 62

Assay outcomes: PubChem BioAssay, Broad Institute
